Series [1] concerns A549. Description: Downregulation of HIST1H2AC gene expression in human A549 cells at 34 nM after 12 hrs by microarray analysis relative to control. In kind it is functional. Summed up: (§1)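 A549 cells, 4 × 10^5 per 60 mm dish, were exposed to conjugate for 12 h in medium with 0.1% DMSO; vehicle control was 0.1% DMSO. Whole human genome (~25 000 genes) expression was profiled by microarray and expression compared with the control.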

Series [2] concerns A549. Description: Downregulation of SIPA1L1 gene expression in human A549 cells at 34 nM after 12 hrs by microarray analysis relative to control. In kind it is functional. The method in brief: (§2)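 A549 cells (RPMI-1640, 10% heat-inactivated FBS, penicillin/streptomycin, 37 °C, 5% CO2) seeded at 4 × 10^5 per 60 mm dish. Exposed 12 h to conjugate at 21, 26, 34 or 100 nM in medium with 0.1% DMSO, against 0.1% DMSO control. Whole-genome (~25 000 genes) expression profiled by microarray.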

Series [3] relates to A549. Description: Downregulation of GTDC1 gene expression in human A549 cells at 34 nM after 12 hrs by microarray analysis relative to control. Format: functional. The method in brief:
as §1

Series [4] concerns A549. Description: Downregulation of RABGAP1L gene expression in human A549 cells at 34 nM after 12 hrs by microarray analysis relative to control. In kind it is functional. Summed up: as §2
In series [5] the test system is A549. The series is described as follows: Downregulation of NBEA gene expression in human A549 cells at 34 nM after 12 hrs by microarray analysis relative to control. Format: functional. The method in brief: as §1
In series [6] the test system is A549. Description: Upregulation of BTG2 gene expression in human A549 cells at 34 nM after 12 hrs by microarray analysis relative to control. In kind it is functional. Summed up: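 4 ×10^5 A549 cells seeded per 60 mm dish and treated 12 h with conjugate (21, 26, 34 or 100 nM) in medium; control medium contained 0.1% DMSO, with conjugates added as 0.1% DMSO solutions. Whole human genome (~25 000 genes) expression profiled by microarray against the DMSO control. A549 culture: RPMI-1640 with 10% heat-inactivated FBS, penicillin/streptomycin, 37 °C, 5% CO2.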

Series [7] deals with A549. Description: Downregulation of Q5WOV6 gene expression in human A549 cells at 26 nM after 12 hrs by microarray analysis relative to control. In kind it is functional. The method in brief: as §2
Series [8] deals with A549. Description: Downregulation of XP_375606.2 gene expression in human A549 cells at 26 nM after 12 hrs by microarray analysis relative to control. In kind it is functional. The method in brief: as §2
Series [9] relates to A549. The series is described as follows: Downregulation of HIST1H2AC gene expression in human A549 cells at 26 nM after 12 hrs by microarray analysis relative to control. Format: functional. Summed up:
as §1

Series [10] has as its system A549. Description: Downregulation of MYCBP2 gene expression in human A549 cells at 26 nM after 12 hrs by microarray analysis relative to control. Format: functional. Summed up: as §1
For a further series, the system named is Mus musculus. Description: Toxicity in BALB/c nu/nu mouse at 1.6 mg/kg, iv administered as liposomal conjugate for 14 days. In kind it is organism-based. Also noted: dose 1.6 mg/kg, route intravenous. The conditions noted are these: in vivo, 336 h. The method in brief:
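Pre-test in male BALB/c-nu/nu mice without xenografts. Naked conjugate was dissolved in 100% DMSO and given ip at 0.50 mg/kg (12.5 μg/mouse). Liposomal conjugate (0.33 mg/mL in 17 mM lipid, hydrated with water and sonicated) was given iv at 1.6 mg/kg (41 μg/mouse), 125 μL single dose.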

The subject of series [11] is A549. The series is described as follows: Downregulation of PTPRK gene expression in human A549 cells at 26 nM after 12 hrs by microarray analysis relative to control. In kind it is functional. Summed up: as §2
The subject of series [12] is A549. The series is described as follows: Downregulation of CTTNBP2 gene expression in human A549 cells at 26 nM after 12 hrs by microarray analysis relative to control. In kind it is functional. The method in brief:
as §1

Series [13] relates to A549. Description: Downregulation of RABGAP1L gene expression in human A549 cells at 26 nM after 12 hrs by microarray analysis relative to control. In kind it is functional. The method in brief: as §2

Regarding `CC(=O)Nc1cn(C)c(C(=O)Nc2cn(C)c(C(=O)Nc3cc(C(=O)NCCC(=O)Nc4cc(C(=O)NCCCC(=O)Nc5cn(C)c(C(=O)NCCC(=O)Nc6cn(C)c(C(=O)Nc7ccc8[nH]c(C(=O)N9CC(CCl)c%10c9cc(O)c9ccccc%109)cc8c7)n6)n5)n(C)c4)n(C)c3)n2)n1` (racemic), the “fold change (FC)” value in the series on A549 [1] was found to be 0.329; in the series with A549 [2], 0.309; in the series on A549 [3], 0.307; with A549 [4], 0.276; with A549 [5], 0.152; in the series on A549 [6] it was 9.7.

As to `CC(=O)Nc1cn(C)c(C(=O)Nc2cc(C(=O)Nc3cc(C(=O)NCCC(=O)Nc4cc(C(=O)NCCCC(=O)Nc5cc(C(=O)NCCC(=O)Nc6cn(C)c(C(=O)Nc7ccc8[nH]c(C(=O)N9CC(CCl)c%10c9cc(O)c9ccccc%109)cc8c7)n6)n(C)c5)n(C)c4)n(C)c3)n(C)c2)n1` (racemic), the “fold change (FC)” value was determined as 0.324 in the series with A549 [7]; 0.35 in the series on A549 [8]; 0.362 in the series on A549 [9]; 0.338 in the series on A549 [10]; 0.257 in the series with A549 [11]; 0.36 in the series on A549 [12]. For the same molecule, in the series with A549 [13], the “fold change (FC)” value was 0.155. In the series with Mus musculus, the Activity result is listed as “Non-toxic”.

The record behind these values is ChEMBL document CHEMBL2169747, “Synthesis and biological properties of highly sequence-specific-alkylating N-methylpyrrole-N-methylimidazole polyamide conjugates” (J Med Chem, 2012).
